Experimental data from article PMC7083616 (Science Advances, 2020).

How the values were obtained:
TrxR1 [1] = molecular target: T1, TrxR1 (Homo sapiens, UniProt Q16881); experiment: Recombinant TrxR1 insulin reduction assay; assay type: biochemical; settings: with NADPH, Trx1 used to reduce insulin
T1 sequence (Q16881 1-499 isoform Q16881-5): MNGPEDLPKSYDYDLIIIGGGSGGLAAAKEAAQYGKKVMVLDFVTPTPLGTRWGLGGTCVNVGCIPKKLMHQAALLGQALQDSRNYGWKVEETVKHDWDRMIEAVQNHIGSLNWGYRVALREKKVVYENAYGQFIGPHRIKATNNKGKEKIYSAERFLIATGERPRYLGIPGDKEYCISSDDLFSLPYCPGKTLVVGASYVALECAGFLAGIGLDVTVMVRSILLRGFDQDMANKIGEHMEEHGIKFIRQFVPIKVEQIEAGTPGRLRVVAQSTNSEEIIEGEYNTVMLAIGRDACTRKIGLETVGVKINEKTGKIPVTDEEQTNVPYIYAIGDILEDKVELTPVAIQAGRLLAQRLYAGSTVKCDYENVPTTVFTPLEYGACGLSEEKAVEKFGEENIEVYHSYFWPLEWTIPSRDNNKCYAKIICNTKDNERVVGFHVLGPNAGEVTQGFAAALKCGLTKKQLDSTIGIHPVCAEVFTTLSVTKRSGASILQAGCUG
Procedure, shortened: (§1)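 Test compound was preincubated for 75 min with 10 nM TrxR1 or 10 nM TrxR2, plus BSA (0.1 mg/ml) and 250 μM NADPH. Then 25 μM Trx1 (TrxR1) or Trx2 (TrxR2) and 160 μM insulin were added. NADPH consumption was followed at A340 for 20 min.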

TrxR1 [2] = molecular target: T1, TrxR1; experiment: Cellular TrxR1 activity, Trx1-linked insulin end point assay; assay type: cell-based; settings: FaDu cells, 1 μM, 3 hours
Procedure, shortened: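 FaDu cells were seeded at 400,000 per well and treated 24 h later for 3 h at 37°C. Cells were lysed in modified RIPA buffer and protein measured by BCA. Lysate was incubated with 0.16 mM insulin, 0.33 mM NADPH and 16 μM Trx1 in TE buffer (pH 7.5) at 37°C for 0–90 min. Each time point was stopped with 7.2 M guanidine-HCl/2.5 mM DTNB and read at A412. Activity came from the A412 rise against a pure-enzyme standard curve; n = 3.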

Nrf2 = experiment: pTRAF reporter, Nrf2 transcriptional activity; assay type: cell-based, human; settings: HEK293 cells, 1 μM, 24 hours
Procedure, shortened: (§2)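 HEK293 cells were seeded at 20,000 per well on collagen I-coated plates. The next day, they were transfected overnight with 50 ng of the pTRAF-Nrf2/HIF/NFκB vector using Turbofect. Cells were then exposed for 24 h to 1 μM test compound. Positive controls were auranofin (1 μM) for Nrf2 and TNF-α (20 ng/ml) for NFκB. After 30 min Hoechst (40 ng/ml), per-well reporter fluorescence was quantified by high-content imaging.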

[3] = molecular target: T2, ~55-kDa band (TrxR1) in A549 cell lysates (Homo sapiens, UniProt Q16881); experiment: DG-8 competition assay in A549 cell lysates; assay type: binding; settings: compound 0.5 to 50 μM 30 min, then DG-8 5 μM 30 min
T2 sequence (Q16881 1-499 isoform Q16881-5): T1 sequence (Q16881 1-499 isoform Q16881-5)
Procedure, shortened: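 A549 lysate (30 μg) was preincubated with test compound (0.5 to 50 μM) for 30 min, then with the dansyl-tagged probe (5 μM) for 30 min. Samples in LDS buffer with 100 mM DTT were heated at 95°C for 5 min and run on 10% bis-tris gels. The ~55-kDa band was imaged by UV dansyl fluorescence.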

NFκB = experiment: pTRAF reporter, NFκB transcriptional activity; assay type: cell-based, human; settings: HEK293 cells, 1 μM, 24 hours
Procedure, shortened: as §2

[4] = test system: STAT-driven luciferase expression; experiment: STAT-dependent luciferase in HEK293-shScramble and HEK293–shPrx1 + Prx2; assay type: cell-based, human; settings: IL6 50 ng/ml + sIL6R 100 ng/ml
TrxR2 = TrxR2 (Homo sapiens, UniProt Q9NNW7); experiment: Recombinant TrxR2 insulin reduction assay; assay type: biochemical; settings: with NADPH, Trx2 used to reduce insulin
Procedure, shortened: as §1

TrxR2, sequence (Q9NNW7 37-524, species assumed): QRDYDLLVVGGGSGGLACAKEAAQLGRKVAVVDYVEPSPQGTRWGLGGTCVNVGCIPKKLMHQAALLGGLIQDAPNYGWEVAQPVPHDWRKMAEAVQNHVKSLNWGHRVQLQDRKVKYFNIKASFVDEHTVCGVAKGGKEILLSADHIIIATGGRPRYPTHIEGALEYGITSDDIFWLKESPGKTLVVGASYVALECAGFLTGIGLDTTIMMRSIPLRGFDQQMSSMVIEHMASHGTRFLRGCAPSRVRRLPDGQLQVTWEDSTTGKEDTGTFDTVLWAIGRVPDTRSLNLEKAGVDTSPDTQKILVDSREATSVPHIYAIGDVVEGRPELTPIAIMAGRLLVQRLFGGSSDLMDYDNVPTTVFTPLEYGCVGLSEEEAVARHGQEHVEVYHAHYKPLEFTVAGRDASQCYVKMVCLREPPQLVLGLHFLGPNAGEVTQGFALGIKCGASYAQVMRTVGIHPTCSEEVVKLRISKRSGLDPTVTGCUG

| inhibition of recombinant TrxR1 activity (TrxR1 [1]) | competition with DG-8 for binding to the ~55-kDa band [3] | inhibition of cellular TrxR1 activity (TrxR1 [2]) | inhibition of recombinant TrxR2 activity (TrxR2) | SMILES | effect on cellular TrxR1 activity (TrxR1 [2]) | Nrf2 activation (Nrf2) | NFκB activation (NFκB) | luciferase inhibition in control versus Prx1 + Prx2 knockdown cells [4] |
| --- | --- | --- | --- | --- | --- | --- | --- | --- |
| potently inhibited the activity of TrxR1 | could compete with DG-8 for binding | approximately 40% | – | O=[N+]([O-])c1ccc2c(c1)S(=O)(=O)C=C2 [Stattic] | – | clearly triggered Nrf2 activation | little effect on NFκB activation | more potently inhibited luciferase expression in the control cells |
| – | potently outcompeted the probe | – | – | COc1ccc([N+](=O)[O-])c(S(=O)(=O)c2ccc(Cl)cc2)n1 [TRi-1] | – | – | – | more potently inhibited luciferase expression in the control cells |
| potently inhibited the activity of TrxR1 | potently outcompeted the probe | – | the only compound that inhibited TrxR2 | CC(=O)OC[C@H]1O[C@@H]([S-])[C@H](OC(C)=O)[C@@H](OC(C)=O)[C@@H]1OC(C)=O.CCP(CC)CC.[Au+] [auranofin] | – | – | – | – |

| SMILES | inhibition of recombinant TrxR1 activity (TrxR1 [1]) | competition with DG-8 for binding to the ~55-kDa band [3] | inhibition of cellular TrxR1 activity (TrxR1 [2]) | inhibition of recombinant TrxR2 activity (TrxR2) | effect on cellular TrxR1 activity (TrxR1 [2]) | Nrf2 activation (Nrf2) | NFκB activation (NFκB) | luciferase inhibition in control versus Prx1 + Prx2 knockdown cells [4] |
| --- | --- | --- | --- | --- | --- | --- | --- | --- |
| CN(CC(=O)N(Cc1ccc(C2CCCCC2)cc1)c1ccc(C(=O)O)c(O)c1)S(=O)(=O)c1c(F)c(F)c(F)c(F)c1F [BP1-102] | did not fully inhibit the enzymatic activity of TrxR1 | not able to compete with the probe | – | – | did not appreciably alter the TrxR1 activity | did not activate Nrf2 | – | – |
